Results from ChEMBL document CHEMBL5696442, “Discovery of type II inhibitors of TGFβ-activated kinase 1 (TAK1) and mitogen-activated protein kinase kinase kinase kinase 2 (MAP4K2)” (J Med Chem, 2015).
Active and inactive are the calls of the source. The rule behind the calls is not given here.

Assays:
[1] = molecular target: T1, Serine/threonine-protein kinase Chk1 (Homo sapiens) (UniProt O14757); experiment: Inhibition of CHK1 in human Huh-7 cells at 1 uM by KiNativ Profiling analysis relative to control; type: cell-based
T1 sequence (whole entry): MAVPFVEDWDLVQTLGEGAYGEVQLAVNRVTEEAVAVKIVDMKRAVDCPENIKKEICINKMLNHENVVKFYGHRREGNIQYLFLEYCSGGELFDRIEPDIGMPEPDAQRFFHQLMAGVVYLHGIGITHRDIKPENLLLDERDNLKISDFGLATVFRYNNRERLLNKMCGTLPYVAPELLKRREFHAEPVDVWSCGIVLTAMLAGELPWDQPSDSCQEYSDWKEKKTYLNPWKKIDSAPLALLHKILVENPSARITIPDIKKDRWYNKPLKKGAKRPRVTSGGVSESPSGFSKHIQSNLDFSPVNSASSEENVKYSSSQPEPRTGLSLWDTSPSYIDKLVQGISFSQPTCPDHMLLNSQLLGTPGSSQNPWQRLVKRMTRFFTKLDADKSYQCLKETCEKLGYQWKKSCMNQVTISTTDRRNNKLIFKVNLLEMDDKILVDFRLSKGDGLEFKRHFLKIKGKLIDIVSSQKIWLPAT

[2] = molecular target: Serine/threonine-protein kinase RIO1 (Homo sapiens) (UniProt Q9BRS2); experiment: Inhibition of RIOK1 (unknown origin) at 10 uM by Ambit Kinomescan binding assay
[3] = test system: Receptor-type tyrosine-protein kinase FLT3 (Homo sapiens), P36888 [N841I]; experiment: Inhibition of FLT3 N841I mutant (unknown origin) at 10 uM by Ambit Kinomescan binding assay relative to control
[4] = molecular target: T2, Dual specificity mitogen-activated protein kinase kinase 6 (Homo sapiens) (UniProt P52564); experiment: Inhibition of MAP2K6 ACT labeling site in human Huh-7 cells at 10 uM by KiNativ Profiling analysis relative to control; type: cell-based
T2 sequence (whole entry): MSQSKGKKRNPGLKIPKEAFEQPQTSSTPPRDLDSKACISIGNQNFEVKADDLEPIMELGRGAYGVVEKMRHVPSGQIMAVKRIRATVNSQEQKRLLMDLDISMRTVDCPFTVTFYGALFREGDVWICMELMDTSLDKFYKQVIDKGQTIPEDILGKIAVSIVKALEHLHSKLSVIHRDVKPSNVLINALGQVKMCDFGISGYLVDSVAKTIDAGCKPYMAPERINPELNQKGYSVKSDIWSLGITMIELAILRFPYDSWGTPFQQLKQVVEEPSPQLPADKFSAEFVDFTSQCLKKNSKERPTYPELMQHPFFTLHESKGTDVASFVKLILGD

[5] = molecular target: T3, Serine/threonine-protein kinase 3 (Homo sapiens) (UniProt Q13188); experiment: Inhibition of MST2 (unknown origin) at 10 uM by Ambit Kinomescan binding assay
T3 sequence (whole entry): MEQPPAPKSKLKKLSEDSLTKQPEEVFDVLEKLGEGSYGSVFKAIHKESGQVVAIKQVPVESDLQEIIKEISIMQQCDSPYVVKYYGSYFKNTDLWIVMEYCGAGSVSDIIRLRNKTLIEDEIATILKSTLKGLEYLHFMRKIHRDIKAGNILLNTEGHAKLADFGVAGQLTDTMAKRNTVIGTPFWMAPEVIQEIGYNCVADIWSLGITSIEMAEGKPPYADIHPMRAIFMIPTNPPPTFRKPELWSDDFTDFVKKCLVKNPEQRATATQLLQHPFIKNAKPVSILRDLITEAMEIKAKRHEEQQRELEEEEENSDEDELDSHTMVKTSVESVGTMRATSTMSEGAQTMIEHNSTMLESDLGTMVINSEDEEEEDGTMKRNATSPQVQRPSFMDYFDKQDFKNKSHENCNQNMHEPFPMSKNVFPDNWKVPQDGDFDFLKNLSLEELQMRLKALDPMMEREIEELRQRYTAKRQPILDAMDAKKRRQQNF

[6] = molecular target: Serine/threonine-protein kinase MARK1 (Homo sapiens) (UniProt Q9P0L2); experiment: Inhibition of MARK1 (unknown origin) at 10 uM by Ambit Kinomescan binding assay
[7] = Inhibition of MAP3K2/3 K2 labeling site in human Huh-7 cells at 1 uM by KiNativ Profiling analysis relative to control; details: condition cancer
[8] = molecular target: Serine/threonine-protein kinase B-raf (Homo sapiens, UniProt P15056); experiment: Inhibition of BRAF K2 labeling site in human Huh-7 cells at 1 uM by KiNativ Profiling analysis relative to control; type: cell-based
[9] = molecular target: Glycogen synthase kinase-3 alpha (Homo sapiens) (UniProt P49840); experiment: Inhibition of GSK3A (unknown origin) at 10 uM by Ambit Kinomescan binding assay
[10] = molecular target: Tyrosine-protein kinase ABL2 (Homo sapiens, UniProt P42684); experiment: Inhibition of ARG ACT labeling site in human Huh-7 cells at 1 uM by KiNativ Profiling analysis relative to control; type: cell-based
[11] = molecular target: Protein kinase C beta type (Homo sapiens) (UniProt P05771); experiment: Inhibition of PKCb Lys2 labeling site in human Huh-7 cell lysate at 1 uM by KiNativ Profiling analysis relative to control; type: subcellular
[12] = molecular target: DNA-PK/Ku70/Ku85 (Homo sapiens) (UniProt P78527+P12956+P13010); experiment: Inhibition of DNAPK ATP labeling site harbouring KGGSWIQEINVAEK in human Huh-7 cell lysate at 1 uM by KiNativ Profiling analysis relative to control; type: subcellular
[13] = molecular target: Cyclin-dependent kinase 6 (Homo sapiens) (UniProt Q00534); experiment: Inhibition of CDK6 Lys2 labeling site in human Huh-7 cells at 1 uM by KiNativ Profiling analysis relative to control; type: cell-based
[14] = molecular target: Ribosomal protein S6 kinase alpha-4 (Homo sapiens) (UniProt O75676); experiment: Inhibition of MSK2 domain1 ATP labeling site in human Huh-7 cell lysate at 1 uM by KiNativ Profiling analysis relative to control; type: subcellular
[15] = molecular target: cAMP-dependent protein kinase catalytic subunit alpha (Homo sapiens) (UniProt P17612); experiment: Inhibition of PKAC alpha (unknown origin) at 1 uM by Ambit Kinomescan binding assay relative to control
Procedure, shortened: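 In vitro ATP-site competition binding assay against a panel of over 420 kinases (KinomeScan), with compound tested at 10 or 1 μM.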

[16] = molecular target: Ribosomal protein S6 kinase alpha-1 (Homo sapiens) (UniProt Q15418); experiment: Inhibition of RSK1 domain1 ACT labeling site in human A-375 cells at 5 uM by KiNativ Profiling analysis relative to control; type: cell-based
[17] = test system: Receptor-type tyrosine-protein kinase FLT3 (Homo sapiens), P36888 [N841I]; experiment: Inhibition of FLT3 N841I mutant (unknown origin) at 1 uM by Ambit Kinomescan binding assay relative to control; values are per cent of control
[18] = molecular target: Serine/threonine-protein kinase PLK3 (Homo sapiens) (UniProt Q9H4B4); experiment: Inhibition of PLK3 (unknown origin) at 1 uM by Ambit Kinomescan binding assay relative to control; values are per cent of control
Sequence of Serine/threonine-protein kinase PLK3 (Homo sapiens) (Q9H4B4 whole entry, looked up): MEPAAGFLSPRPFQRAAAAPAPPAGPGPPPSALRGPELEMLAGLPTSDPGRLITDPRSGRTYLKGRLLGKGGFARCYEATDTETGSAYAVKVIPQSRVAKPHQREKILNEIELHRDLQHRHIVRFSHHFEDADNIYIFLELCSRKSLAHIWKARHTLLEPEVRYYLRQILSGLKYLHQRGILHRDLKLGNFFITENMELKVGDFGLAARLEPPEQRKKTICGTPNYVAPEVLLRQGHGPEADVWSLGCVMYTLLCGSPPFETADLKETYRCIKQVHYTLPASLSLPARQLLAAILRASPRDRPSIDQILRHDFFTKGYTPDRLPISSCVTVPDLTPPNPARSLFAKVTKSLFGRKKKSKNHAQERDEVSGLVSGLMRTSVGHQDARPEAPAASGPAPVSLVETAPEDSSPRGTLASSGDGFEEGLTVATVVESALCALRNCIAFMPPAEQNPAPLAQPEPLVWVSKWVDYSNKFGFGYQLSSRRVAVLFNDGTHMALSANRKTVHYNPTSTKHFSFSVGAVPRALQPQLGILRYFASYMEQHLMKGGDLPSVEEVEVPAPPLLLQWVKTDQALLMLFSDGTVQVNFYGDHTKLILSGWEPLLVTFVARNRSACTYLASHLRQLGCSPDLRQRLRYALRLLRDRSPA

Sequence of Tyrosine-protein kinase ABL2 (P42684 whole entry): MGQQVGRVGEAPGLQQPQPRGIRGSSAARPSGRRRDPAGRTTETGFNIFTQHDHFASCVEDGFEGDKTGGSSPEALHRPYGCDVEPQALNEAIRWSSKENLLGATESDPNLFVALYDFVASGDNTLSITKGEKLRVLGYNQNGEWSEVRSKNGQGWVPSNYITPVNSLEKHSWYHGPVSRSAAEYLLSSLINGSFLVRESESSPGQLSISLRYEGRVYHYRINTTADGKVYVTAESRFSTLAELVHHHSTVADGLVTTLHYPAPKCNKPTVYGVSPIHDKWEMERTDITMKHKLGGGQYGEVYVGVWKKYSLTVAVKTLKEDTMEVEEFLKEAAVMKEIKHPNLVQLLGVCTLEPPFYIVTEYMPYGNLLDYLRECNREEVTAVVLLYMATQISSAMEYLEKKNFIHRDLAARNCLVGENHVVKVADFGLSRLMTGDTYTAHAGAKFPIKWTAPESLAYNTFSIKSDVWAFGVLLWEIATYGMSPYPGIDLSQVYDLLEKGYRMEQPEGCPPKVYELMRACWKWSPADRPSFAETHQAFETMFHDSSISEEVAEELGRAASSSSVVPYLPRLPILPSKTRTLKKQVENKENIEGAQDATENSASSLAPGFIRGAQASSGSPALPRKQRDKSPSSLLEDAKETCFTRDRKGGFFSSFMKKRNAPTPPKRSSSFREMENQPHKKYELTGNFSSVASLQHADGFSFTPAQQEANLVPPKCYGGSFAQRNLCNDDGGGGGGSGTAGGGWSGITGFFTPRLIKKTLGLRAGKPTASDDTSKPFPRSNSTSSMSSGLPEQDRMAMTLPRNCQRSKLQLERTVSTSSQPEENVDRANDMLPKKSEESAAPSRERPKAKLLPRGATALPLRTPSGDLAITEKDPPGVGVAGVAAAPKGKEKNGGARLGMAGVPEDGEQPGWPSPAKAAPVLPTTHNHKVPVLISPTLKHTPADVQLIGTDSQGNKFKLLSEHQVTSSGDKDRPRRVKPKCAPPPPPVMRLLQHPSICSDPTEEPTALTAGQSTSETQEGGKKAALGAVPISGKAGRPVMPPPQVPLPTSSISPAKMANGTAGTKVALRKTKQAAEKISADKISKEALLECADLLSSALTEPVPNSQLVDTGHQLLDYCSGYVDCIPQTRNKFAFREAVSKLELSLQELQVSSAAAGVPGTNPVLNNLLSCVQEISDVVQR
Sequence of Ribosomal protein S6 kinase alpha-4 (Homo sapiens) (O75676 whole entry, looked up, the tested form may be a part): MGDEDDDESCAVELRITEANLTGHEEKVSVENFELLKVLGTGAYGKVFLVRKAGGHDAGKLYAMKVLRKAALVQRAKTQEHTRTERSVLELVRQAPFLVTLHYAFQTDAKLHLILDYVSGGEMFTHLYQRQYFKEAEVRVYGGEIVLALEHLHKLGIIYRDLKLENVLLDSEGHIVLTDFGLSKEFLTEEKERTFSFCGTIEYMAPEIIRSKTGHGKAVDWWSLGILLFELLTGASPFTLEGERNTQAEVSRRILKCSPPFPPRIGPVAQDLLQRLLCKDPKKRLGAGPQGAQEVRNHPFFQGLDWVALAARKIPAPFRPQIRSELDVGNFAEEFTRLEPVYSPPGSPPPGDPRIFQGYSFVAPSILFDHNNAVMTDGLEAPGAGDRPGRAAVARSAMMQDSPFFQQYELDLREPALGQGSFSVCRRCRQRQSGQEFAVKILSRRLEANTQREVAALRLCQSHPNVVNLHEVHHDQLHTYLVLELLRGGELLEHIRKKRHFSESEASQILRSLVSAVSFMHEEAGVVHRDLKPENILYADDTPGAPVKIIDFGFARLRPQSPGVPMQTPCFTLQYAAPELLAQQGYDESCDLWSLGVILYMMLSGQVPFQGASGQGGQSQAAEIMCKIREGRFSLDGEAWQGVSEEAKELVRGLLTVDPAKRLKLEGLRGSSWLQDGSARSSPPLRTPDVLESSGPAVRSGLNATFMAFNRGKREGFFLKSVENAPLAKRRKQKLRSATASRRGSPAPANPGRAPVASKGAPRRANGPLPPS
Sequence of Serine/threonine-protein kinase B-raf (P15056 whole entry): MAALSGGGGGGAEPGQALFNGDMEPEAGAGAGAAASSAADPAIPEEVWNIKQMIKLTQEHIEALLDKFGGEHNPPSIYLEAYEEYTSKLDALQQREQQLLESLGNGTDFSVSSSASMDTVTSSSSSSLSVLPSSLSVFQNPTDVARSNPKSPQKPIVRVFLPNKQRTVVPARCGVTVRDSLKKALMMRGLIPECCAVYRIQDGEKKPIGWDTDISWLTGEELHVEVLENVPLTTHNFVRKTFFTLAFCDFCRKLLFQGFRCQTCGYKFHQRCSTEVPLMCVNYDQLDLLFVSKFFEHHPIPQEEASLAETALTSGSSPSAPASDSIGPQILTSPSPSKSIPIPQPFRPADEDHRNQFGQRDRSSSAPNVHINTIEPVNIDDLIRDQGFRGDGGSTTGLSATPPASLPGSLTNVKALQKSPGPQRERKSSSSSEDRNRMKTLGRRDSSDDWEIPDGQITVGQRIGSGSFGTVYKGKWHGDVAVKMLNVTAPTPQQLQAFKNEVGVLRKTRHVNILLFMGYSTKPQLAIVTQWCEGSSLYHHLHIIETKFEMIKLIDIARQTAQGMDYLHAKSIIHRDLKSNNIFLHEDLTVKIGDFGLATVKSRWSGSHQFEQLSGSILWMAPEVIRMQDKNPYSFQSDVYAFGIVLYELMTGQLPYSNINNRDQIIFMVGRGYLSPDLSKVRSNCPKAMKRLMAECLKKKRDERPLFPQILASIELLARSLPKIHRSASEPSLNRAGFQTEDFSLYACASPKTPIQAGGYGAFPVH
Sequence of Serine/threonine-protein kinase RIO1 (Homo sapiens) (Q9BRS2 whole entry): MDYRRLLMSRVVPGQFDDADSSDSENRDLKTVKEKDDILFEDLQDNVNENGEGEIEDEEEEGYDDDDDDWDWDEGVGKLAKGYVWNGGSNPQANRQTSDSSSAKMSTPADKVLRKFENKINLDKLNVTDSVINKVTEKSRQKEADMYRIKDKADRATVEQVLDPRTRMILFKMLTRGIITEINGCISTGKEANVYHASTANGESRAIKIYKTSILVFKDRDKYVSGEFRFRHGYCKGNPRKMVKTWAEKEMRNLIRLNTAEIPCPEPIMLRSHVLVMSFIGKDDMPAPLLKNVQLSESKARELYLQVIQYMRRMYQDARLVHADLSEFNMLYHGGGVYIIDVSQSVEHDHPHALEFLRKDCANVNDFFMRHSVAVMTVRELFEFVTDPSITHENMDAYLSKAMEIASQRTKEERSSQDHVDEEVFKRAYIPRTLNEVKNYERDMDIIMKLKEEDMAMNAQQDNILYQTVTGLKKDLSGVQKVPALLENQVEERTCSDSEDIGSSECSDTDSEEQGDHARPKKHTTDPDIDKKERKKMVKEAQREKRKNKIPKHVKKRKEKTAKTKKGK
Sequence of Protein kinase C beta type (Homo sapiens) (P05771 2-671 limits assumed): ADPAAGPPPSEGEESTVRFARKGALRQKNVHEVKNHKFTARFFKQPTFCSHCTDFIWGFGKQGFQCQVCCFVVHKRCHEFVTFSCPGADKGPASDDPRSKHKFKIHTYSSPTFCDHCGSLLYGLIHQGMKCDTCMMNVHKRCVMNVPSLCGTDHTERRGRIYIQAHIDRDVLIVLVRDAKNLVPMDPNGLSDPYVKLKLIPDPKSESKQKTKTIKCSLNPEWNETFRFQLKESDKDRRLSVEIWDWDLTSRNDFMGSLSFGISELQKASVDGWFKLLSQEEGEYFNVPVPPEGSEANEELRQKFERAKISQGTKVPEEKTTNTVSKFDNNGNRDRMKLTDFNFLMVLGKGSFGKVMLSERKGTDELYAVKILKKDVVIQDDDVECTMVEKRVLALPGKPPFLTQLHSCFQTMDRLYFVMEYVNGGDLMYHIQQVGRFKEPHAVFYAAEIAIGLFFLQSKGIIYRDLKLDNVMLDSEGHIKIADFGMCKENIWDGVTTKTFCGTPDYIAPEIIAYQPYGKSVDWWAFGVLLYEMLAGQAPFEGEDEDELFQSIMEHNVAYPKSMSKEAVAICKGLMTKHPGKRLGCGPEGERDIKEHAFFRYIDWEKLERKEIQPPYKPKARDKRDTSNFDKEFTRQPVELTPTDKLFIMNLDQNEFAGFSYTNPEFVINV
Sequence of Cyclin-dependent kinase 6 (Homo sapiens) (Q00534 whole entry, the tested form may be a part): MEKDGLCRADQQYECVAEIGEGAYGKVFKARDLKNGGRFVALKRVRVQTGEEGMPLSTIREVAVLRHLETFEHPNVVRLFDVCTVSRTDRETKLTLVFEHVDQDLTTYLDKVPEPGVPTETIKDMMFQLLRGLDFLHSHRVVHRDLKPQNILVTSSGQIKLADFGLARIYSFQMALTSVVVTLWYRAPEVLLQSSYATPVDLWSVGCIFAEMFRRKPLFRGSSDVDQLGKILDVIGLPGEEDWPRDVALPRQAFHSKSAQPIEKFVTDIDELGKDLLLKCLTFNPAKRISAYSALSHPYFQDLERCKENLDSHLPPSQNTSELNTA

CCN1CCN(Cc2ccc(NC(=O)c3ccc(C)c(Oc4ccnc5[nH]ccc45)c3)cc2C(F)(F)F)CC1
inhibition [1]: -0.4% | inhibition [2]: inactive | inhibition [3]: 0% | inhibition [4]: 15.4% | inhibition [5]: inactive | inhibition [6]: inactive | inhibition at 1 µM [7]: 7.4% | inhibition [8]: 1.7% | inhibition [9]: inactive

CNc1cc(Oc2cc(C(=O)Nc3cc(N4CCN(C)CC4)cc(C(F)(F)F)c3)ccc2C)ncn1
inhibition [10]: 31.6% | inhibition [11]: -1.2% | inhibition [12]: -5.7% | inhibition [13]: 24.4% | inhibition [14]: -8%

CCN1CCN(Cc2ccc(NC(=O)c3ccc(C)c(/C=C/c4cnc5[nH]ccc5c4OC)c3)cc2C(F)(F)F)CC1
inhibition [15]: 84% | inhibition [16]: 14.7% | residual activity [17]: 2.3% | residual activity [18]: 100%
